Experiments:
[1] = target: Estrogen receptor beta (Homo sapiens) (UniProt Q92731); experiment: Relative binding affinity to ERbeta by radiometric binding assay relative to estradiol
In short: (§1)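 RBA values for the PAMAM-dendrimer conjugate are calculated from the concentration of attached ligand rather than that of the conjugate.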

[2] = target: T1, Estrogen receptor (Homo sapiens) (UniProt P03372); experiment: Relative binding affinity to ERalpha by radiometric binding assay relative to estradiol; in short: as §1
T1 sequence (whole entry): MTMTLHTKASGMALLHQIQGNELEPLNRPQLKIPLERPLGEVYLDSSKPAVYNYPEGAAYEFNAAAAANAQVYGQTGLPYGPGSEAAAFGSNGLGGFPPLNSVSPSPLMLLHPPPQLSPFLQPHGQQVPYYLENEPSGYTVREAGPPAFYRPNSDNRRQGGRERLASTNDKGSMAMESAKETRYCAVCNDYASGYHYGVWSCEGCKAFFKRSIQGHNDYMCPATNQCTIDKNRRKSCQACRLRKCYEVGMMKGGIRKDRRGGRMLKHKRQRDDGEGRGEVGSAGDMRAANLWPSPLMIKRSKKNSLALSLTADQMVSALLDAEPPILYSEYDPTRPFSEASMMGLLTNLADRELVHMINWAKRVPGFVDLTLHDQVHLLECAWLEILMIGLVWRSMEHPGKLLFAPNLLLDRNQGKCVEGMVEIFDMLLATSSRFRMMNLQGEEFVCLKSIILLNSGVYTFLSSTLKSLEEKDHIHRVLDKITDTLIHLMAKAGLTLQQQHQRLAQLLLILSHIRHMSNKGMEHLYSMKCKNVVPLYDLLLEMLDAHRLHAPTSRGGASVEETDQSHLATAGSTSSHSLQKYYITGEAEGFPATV

Estrogen receptor beta (Homo sapiens), sequence (Q92731 whole entry): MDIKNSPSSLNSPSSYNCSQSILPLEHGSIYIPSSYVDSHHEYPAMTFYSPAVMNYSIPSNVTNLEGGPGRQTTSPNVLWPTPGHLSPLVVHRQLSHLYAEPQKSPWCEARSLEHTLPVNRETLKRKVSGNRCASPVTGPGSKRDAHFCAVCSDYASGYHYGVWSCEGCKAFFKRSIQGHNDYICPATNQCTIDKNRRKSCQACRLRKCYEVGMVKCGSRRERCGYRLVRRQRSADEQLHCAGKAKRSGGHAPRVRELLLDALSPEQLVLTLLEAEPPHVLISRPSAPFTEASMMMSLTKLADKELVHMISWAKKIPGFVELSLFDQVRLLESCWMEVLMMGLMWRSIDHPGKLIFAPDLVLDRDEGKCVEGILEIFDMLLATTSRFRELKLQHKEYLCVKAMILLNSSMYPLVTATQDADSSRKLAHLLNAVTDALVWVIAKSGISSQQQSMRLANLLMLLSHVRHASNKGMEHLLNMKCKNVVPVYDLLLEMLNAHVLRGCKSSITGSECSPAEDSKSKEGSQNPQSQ

Row | relative binding affinity (RBA) [1] | relative binding affinity (RBA) [2] | Structure (SMILES)
1 | 0.084 |  | CCSC(SCC)c1ccc(OCCCn2c(-c3ccc(O)cc3)c(C)c3cc(O)ccc32)cc1
2 | 6.5 | 11 | COc1ccc(Cn2c(-c3ccc(O)cc3)c(C)c3cc(O)ccc32)cc1
3 | 1.2 |  | CCCCOc1ccc(Cn2c(-c3ccc(O)cc3)c(C)c3cc(O)ccc32)cc1
4 | 2 | 11 | COCCCCCCn1c(-c2ccc(O)cc2)c(C)c2cc(O)ccc21
5 | 1 | 10 | Cc1c(-c2ccc(O)cc2)n(Cc2ccc(O)cc2)c2ccc(O)cc12
6 | 0.048 |  | Cc1ccc(C(=O)NCCCCn2c(-c3ccc(O)cc3)c(C)c3cc(O)ccc32)cc1
7 | 1.4 | 13 | Cc1c(-c2ccc(O)cc2)n(CCCCCCO)c2ccc(O)cc12
8 | 3 |  | CCCCOCCCCCCn1c(-c2ccc(O)cc2)c(C)c2cc(O)ccc21
9 | 0.24 | 2.17 | CC(=O)NCCNCc1ccc(OCCCn2c(-c3ccc(O)cc3)c(C)c3cc(O)ccc32)cc1

— ChEMBL document CHEMBL1154527, “Tethered indoles as functionalizable ligands for the estrogen receptor” (Bioorg Med Chem Lett, 2009)
